Hits are enriched below; roughly 4.3% of the tested compounds scored in any of these assays.
CAL PDZ FP-1: blocks peptide binding to the human CAL PDZ domain | AID 602252 | Q9HD26 | inhibition, % at 24.9 µM | purified CAL PDZ, TMR-peptide fluorescence polarization, 1 h | hit rate 0.92% among 300,000;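 active = mean inhibition of at least 30% with at least half of replicates also reaching 30%; inconclusive = no clear call, values can overlap the other calls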;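 also: 0% = DMSO neutral control and 100% = excess unlabeled competitor peptide PRC23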
Dyrk1A ADPGlo: blocks rat Dyrk1A kinase activity. Q63470. ADP-Glo luminescence, NFATc1 peptide. inhibition, % at 12.5 µM. hit rate 0.43% among 310,000. AID 504441; in the data active = inhibition above about 50%;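 also: plate controls were vehicle with enzyme for no effect and no enzyme for full effect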
Rtt109 Vps75: blocks Candida albicans Rtt109/Vps75 acetyltransferase activity; Q5AAJ8; purified Rtt109/Vps75, ThioGlo CoA-SH fluorescence, 4 h; inhibition, % at 34.9 µM; hit rate 0.16% among 330,000;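 active = inhibition of at least 50% in every replicate; inconclusive = best replicate reaches 50% inhibition but some replicates fall short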
Target sequence (Q5AAJ8 whole entry, looked up): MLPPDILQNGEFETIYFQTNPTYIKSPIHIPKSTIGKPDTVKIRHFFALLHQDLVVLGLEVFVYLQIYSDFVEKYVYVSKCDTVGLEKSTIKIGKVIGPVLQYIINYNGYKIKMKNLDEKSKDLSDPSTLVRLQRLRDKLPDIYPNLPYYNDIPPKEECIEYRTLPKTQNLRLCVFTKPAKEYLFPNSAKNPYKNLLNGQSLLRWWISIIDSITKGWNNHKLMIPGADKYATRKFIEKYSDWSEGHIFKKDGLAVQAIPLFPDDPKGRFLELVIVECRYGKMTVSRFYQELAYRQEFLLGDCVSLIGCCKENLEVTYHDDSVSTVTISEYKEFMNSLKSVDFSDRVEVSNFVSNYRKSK
CAL PDZ FP-2: inhibitors of human CAL PDZ peptide binding | purified CAL PDZ, TMR-peptide fluorescence polarization, 1 h | inhibition, % at 20 µM | hit rate 0.02% among 330,000;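 active = highest replicate inhibition of at least 40%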;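 also: plate controls were DMSO neutral control wells for no effect and unlabeled competitor peptide control wells for full effect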
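Test system: purified CerCALP PDZ construct; Compound dosing: one concentration, 20 µM compound; Also added: TMR-labelled reporter peptide T*-PRC34 bound in PDZ groove; Read-out: inhibition from polarization loss; Controls: unlabelled peptide and DMSO controls; Signal: FP readout, S and P plane fluorescence; Incubation: 1 h at RT.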
ALR H2O2 inh: inhibitors of human sulfhydryl oxidase ALR; hit rate 3.8% among 290,000; P55789; inhibition, % (no concentration beside the values); AID 485317; purified ALR, DTT oxidation, H2O2 HRP-luminol luminescence;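 active = mean replicate inhibition above about 79%, with every replicate also reaching it, limit read from the data; inconclusive = only one of the two criteria met; inactive = mean below limit and not every replicate reaching it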
Target sequence (P55789 whole entry, looked up): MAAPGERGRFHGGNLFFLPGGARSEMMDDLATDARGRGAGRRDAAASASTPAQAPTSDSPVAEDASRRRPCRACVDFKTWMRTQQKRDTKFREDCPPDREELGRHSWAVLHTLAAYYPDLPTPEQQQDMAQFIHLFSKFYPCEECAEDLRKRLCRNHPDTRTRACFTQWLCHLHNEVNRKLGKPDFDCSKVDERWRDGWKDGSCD
The depositor's hits bear a star; u = inconclusive; x = no result shown.

SMILES	CAL PDZ FP-1	Dyrk1A ADPGlo	Rtt109 Vps75	CAL PDZ FP-2	ALR H2O2 inh
O=c1[nH]c(-c2ccccc2)c(-c2ccccc2)nc1[N+](=O)[O-]	2	3	x	-3	9
CCOc1ccc(S(=O)(=O)N2CCN(Cc3ccccc3)CC2)cc1	x	-1	-5	3	3
COc1cc(/C=N/NC(=S)NCCN2CCOCC2)cc(OC)c1O	2	-6	x	-3	99*
CC(C)CNC(=S)N(CCN(C)C)Cc1cc2cc3c(cc2[nH]c1=O)OCO3	x	7	1	0	-2
COc1cc(C2C3=C(CC(C)(C)CC3=O)Nc3ccccc3N2C(C)=O)cc(OC)c1OC (stereo not drawn)	4	14	42	-1	1
CN(C(=O)CSc1nc2c(cnn2-c2ccccc2)c(=O)[nH]1)C1CCS(=O)(=O)C1 (stereo not drawn)	x	x	x	x	0
COc1ccc(-n2cc(-c3ccc(Cl)cc3)[nH]c2=S)cc1	0	8	-4	0	-1
CC(C)c1ccc2c(c1)C(=O)NC(C)(C)C2	x	1	3	1	92*
C/C(=N\NC(=O)CCc1ccc(S(=O)(=O)N2CCOCC2)cc1)c1ccccc1Cl	x	-4	6	0	98*
CN(C)C(CNC1CC(C)(C)NC(C)(C)C1)c1cccc(F)c1 (stereo not drawn)	-3	-3	-5	-1	-1
C(=C1/CCCC2=C1Nc1ncnn1C2c1ccccc1)/c1ccccc1 (stereo not drawn)	x	x	x	x	91*
CCN=c1scc(C)n1/N=C/c1cc(Br)c(O)c(OC)c1	-2	x	0	0	87*
O=C(NCCCN1CCOCC1)c1cc2c(s1)CSC2	x	5	-8	-1	99*
O=C(NN1CCOCC1)c1cccc(COc2cccc(Br)c2)c1	-4	4	-5	0	-6
COn1c2c(c3c4no[n+]([O-])c4ccc31)CCCC2	-3	x	1	-2	6
O=C(NNC(=S)Nc1ccccc1)C1CC1	1	-1	4	-1	45
CCCN(CC(=O)Nc1ccccc1C)C(=O)c1ccc2c(c1)S(=O)(=O)N=C1CCCCCN12	x	-1	1	0	x
Cc1ccc(NC(=O)CN(C)C(=O)CN2C(=O)NC(C)(c3ccccc3)C2=O)cc1 (stereo not drawn)	-4	1	6	0	-7
CC(C)Sc1nc2ccccc2n2cnnc12	-6	x	-1	-1	99*
Cc1nn(-c2nnc(C)c(=O)[nH]2)c(C)c1SCC(=O)Nc1ccc(F)cc1	-1	1	7	0	99*
CSc1nc(=S)c2[nH]c(=S)[nH]c2[nH]1	-5	-2	-3	0	99*
Cc1ccccc1NS(=O)(=O)c1cc(C(=O)NCc2ccncc2)ccc1Cl	2	11	16	-3	-2
CCOC(=O)c1sc(NC(=O)CSc2ncccn2)nc1C	x	x	15	-1	-3
O=C(O)c1ccc(N/N=C/c2cn(Cc3ccc(F)cc3)c3ccccc23)cc1	-2	11	17	-1	99*
CCOc1ccc2nc(N3CCCCCC3)sc2c1	x	-53	-13	-1	90*
SMILES	CAL PDZ FP-1	Dyrk1A ADPGlo	Rtt109 Vps75	CAL PDZ FP-2	ALR H2O2 inh
C=CCN1C=C/C(=C\C=C(C#N)C#N)c2ccccc21	-3	-5	0	-3	x
COc1cccc(N2CCN(Cc3nnnn3C3CCCCC3)CC2)c1	-1	1	19	0	89*
CCN(CC)S(=O)(=O)c1cc(NC(=O)CSc2nc3c(cc2C#N)C(=O)CC(C)(C)C3)ccc1C	1	7	-6	1	99*
CC(=O)Nc1cccc(NC(=O)CSc2nc(=O)n(CCN3CCOCC3)c3c2CCCC3)c1	-1	10	10	-3	99*
Cc1cc(N(CCO)CCO)ccc1N=Nc1cc(F)ccc1F	0	x	-1	1	99*
O=C(COC(=O)/C=C/c1cccs1)NC1CC1	2	14	11	-3	4
Cc1cccc(OCCCn2c(CO)nc3ccccc32)c1	89*	-1	-8	x	x
N#Cc1c(C(F)(F)F)cc(-c2ccccc2)[nH]c1=O	36*	11	-213	-2	-1
CC(=O)N1CCN(c2ccc(NCc3ccc(C)cc3)cc2)CC1	-2	-2	8	-2	99*
O=C(c1ncc[nH]1)c1ccco1	-3	-6	-5	-2	2
CCOC(=O)C1CCN(C(=O)C2COc3ccccc3O2)CC1 (stereo not drawn)	-1	-8	-5	-1	2
Cc1ccc(NC(=O)c2cc(S(=O)(=O)N3CCCCC3)c[nH]2)cc1C	x	-2	-4	0	-4
CCN(Cc1ccncc1)S(=O)(=O)c1ccc(C(C)=O)cc1	x	1	-9	-1	90*
CCc1nnc(NC(=O)CSc2ccc(-c3ccco3)nn2)s1	2	-2	1	0	-5
COC(=O)c1[nH]nc(-c2ccccc2)c1-c1ccccc1	5	x	54*	0	3
COc1ccccc1-c1cc(C(F)(F)F)nc(S(=O)(=O)CCCC(=O)N2CCOCC2)n1	x	-3	-6	0	x
Fc1ccc(NC(=S)NCCc2ccccn2)cc1	-1	-2	-3	-2	52
O=C(Nc1ccc(O)cc1)C1CCCN1S(=O)(=O)c1ccc(F)cc1 (stereo not drawn)	5	12	3	-1	98*
O=C1OC(c2ccccc2)=C/C1=C/N1CCCCC1	-1	14	3	-2	85*
O=C(Nc1ccccc1N1CCCC1)c1ccc(Br)o1	x	7	-11	-1	98*
COc1ccccc1N(CC(=O)N1CCOCC1)S(C)(=O)=O	0	5	-4	0	-4
Nc1cccc(C(=O)NCCNC(=O)c2cccc(N)c2)c1	-3	-3	3	1	4
CCN(CC)c1ccc(/C=N/NC(=O)C(O)c2ccccc2)cc1 (stereo not drawn)	-6	-2	-16	-1	100*
CCOc1ccc(-c2nc(CSCC(=O)N3CCN(C(=O)c4ccco4)CC3)c(C)o2)cc1	-2	-10	-8	-1	99*
Cc1cc(C)nc(NNC2=CC(=[N+]3CCCCC3)CC(C)(C)C2)n1	-23	x	1	-9	99*
CC1CCc2c(sc(/N=C/c3cccnc3)c2C(N)=O)C1 (stereo not drawn)	x	x	x	x	-17
COc1ccc(NC2CC(=O)N(C(C)C)C2=O)cc1 (stereo not drawn)	-4	-3	-13	1	9
CCCCCC(=O)NC(=S)Nc1ccc2oc(=O)ccc2c1	86*	3	-9	-1	8
